Only some compounds are listed: those with a hit (about 2.6% of all), similar ones and a draw of the others.
T cruzi repl – T. cruzi replication inhibition; T. cruzi beta-gal in NIH3T3, luminescence, 90 h; inhibition, % (test concentration not listed); actives 1.4% (n = 300,000); AID 1885;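 active = mean inhibition across valid replicates above about 55%, limit read from the data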;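 also: signal also drops with host cell toxicity which is not excluded here; 0% = plate median of DMSO wells and 100% = zero luminescence signal; higher percent means less beta-gal luminescence so fewer parasites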
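System: NIH/3T3 fibroblasts plus reporter T. cruzi. Medium: DMEM plus 2% FBS. Probe or stimulus: 5000 reporter trypomastigotes per well. Compound: single 50 nL compound addition per well in DMSO. Incubation: co-culture of at least 90 h after 3 h attachment. Detection: GalScreen β-gal luminescence, detergent lysis, 60 min. Evaluation: parasite load inhibition, %.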
PolyA inhibitor – blocks polyadenylation in yeast reporter cells | S. cerevisiae SKY197-pL101 polyadenylation reporter, beta-gal luminescence; efflux-impaired pdr1/pdr3 knockout yeast; score 100 = 6 SD above DMSO | activity score, % at 12 µM | actives 0.02% (n = 300,000) | AID 1875;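 active = lowest replicate activity score at least 50, where 100 means six control SD above control mean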;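 also: yeast exposed to compound for 9 h at 30 °C; higher score means more reporter readthrough which indicates perturbed polyadenylation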
CHT allo act – allosteric activators of human choline transporter CHT | Q9GZV3 | CHT-expressing cells, membrane potential dye, choline EC20; active compounds read high; LV-AA mutant CHT in HEK293 cells | B-score at 10 µM | actives 0.49% (n = 310,000);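 active = initial fluorescence not abnormally high and integrated response B-score, plate-corrected, over 3 SD above library mean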
Target sequence (Q9GZV3 whole entry, looked up): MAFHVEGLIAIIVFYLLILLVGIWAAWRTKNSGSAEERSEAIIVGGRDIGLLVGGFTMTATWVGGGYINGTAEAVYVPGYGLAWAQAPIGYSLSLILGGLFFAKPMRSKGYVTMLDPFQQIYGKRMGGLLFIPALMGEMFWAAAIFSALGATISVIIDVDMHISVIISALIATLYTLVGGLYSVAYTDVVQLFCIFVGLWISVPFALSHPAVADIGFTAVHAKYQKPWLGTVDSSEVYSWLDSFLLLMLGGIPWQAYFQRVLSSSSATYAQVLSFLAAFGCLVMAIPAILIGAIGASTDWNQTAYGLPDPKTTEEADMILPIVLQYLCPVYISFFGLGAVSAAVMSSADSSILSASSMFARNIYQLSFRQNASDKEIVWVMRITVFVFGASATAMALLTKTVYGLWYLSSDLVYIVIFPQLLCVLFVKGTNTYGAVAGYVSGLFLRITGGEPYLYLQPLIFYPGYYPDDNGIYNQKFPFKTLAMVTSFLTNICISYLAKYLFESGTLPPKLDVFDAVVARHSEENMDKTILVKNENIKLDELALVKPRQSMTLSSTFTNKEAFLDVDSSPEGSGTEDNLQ
CHT block – human CHT choline transport inhibition; Q9GZV3; CHT-expressing cells, membrane potential dye, choline response; active compounds read low; B-score at 10 µM; actives 0.86% (n = 310,000); AID 488975;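 active = B-score over 3 SD under the library average, and starting fluorescence ratio not unusually high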;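 also: choline stimulus applied at its EC90 after an EC20 pre-addition; B-score computed on integrated fluorescence ratio after choline addition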
CHT block conf – human CHT inhibition, confirmatory screen; shares compounds with CHT block; CHT-expressing cells, choline membrane potential dye; LV-to-AA substituted CHT, HEK293 cells; CHT activity remaining % of control (active compounds read low), % at 10 µM; actives 70% (n = 2,400); AID 493221;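 active = choline transporter activity left, mean of duplicates at 10 µM, below buffer-only control mean minus 3 SD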;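 also: depolarization triggered by choline at its EC90 following an EC20 pre-addition; 0% = hemicholinium-3 full block and 100% = buffer-only control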
HEK293 MPD ctr – activity in parental HEK293 cells lacking CHT | shares compounds with CHT block | membrane potential dye, choline response; active = decrease or increase beyond buffer ±3SD | membrane potential ratio readout (active if shifted either direction beyond buffer ±3SD; no single direction) at 10 µM | actives 4% (n = 2,400);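 also: parental cells lack the transporter so any hit is non-specific; ratio is peak minus trough fluorescence over baseline after EC90 choline challenge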
* marks the source's active call; other numbers are inactive results; i = inactive; / = no result shown.

SMILES	T cruzi repl	PolyA inhibitor	CHT allo act	CHT block	CHT block conf	HEK293 MPD ctr
CCC(C)(C)NC(=O)C(c1ccccc1F)N(Cc1ccco1)C(=O)c1csnn1 (stereo not given)	8.6	-3.3	i	-4.97*	i	i
COc1ccc(C2CC(c3ccccc3)=NN2C(=O)c2cccs2)cc1 (stereo not given)	22.2	-23.6	i	i	/	/
CN(C)CCC(=O)c1cccc(Br)c1	33.4	12.9	i	i	/	/
COC(=O)C1=C(N)Oc2cc(C)n(CCc3ccccc3)c(=O)c2C1c1cccnc1 (stereo not given)	46.3	-3.9	i	-5.18*	69.2%*	i
CC1CCCCC1NC(=O)C1CCCN(S(=O)(=O)c2ccc(-n3cnnn3)cc2)C1 (stereo not given)	5.5	1.7	i	-9.53*	52.3%*	i
Cn1c(=O)c(=O)n(C)c2cc(N3CCCC3)c(NS(=O)(=O)c3ccc(F)cc3)cc21	-3.9	-7.0	i	i	/	/
Cc1ccc(CNC(=O)c2ccc(OCC(C)C)cc2)n1C	-3.4	3.5	i	i	/	/
Cc1cc2ccccc2n1CCNC(=O)C1CCCCC1	-5.1	-1.5	i	i	/	/
CCCCn1c(SCC(=O)N2CCN(c3ccccc3)CC2)nc2ccsc2c1=O	33.5	-23.6	i	-5.73*	i	i
COc1cccc(NC(=O)C2CCN(S(=O)(=O)c3ccc4c(c3)C(C)(C)C(=O)N4C)CC2)c1	19.3	-12.7	i	i	/	/
O=C(O)c1[nH]c2ccccc2c1CC(=O)N1CCN(c2ccccc2)CC1	-0.8	8.1	i	i	/	/
O=C(Nc1nnc(C(F)(F)F)s1)C1COc2ccccc2O1 (stereo not given)	-6.3	-4.9	i	-5.36*	49.5%*	i
CCc1ccccc1NC(=O)C1CC(c2ccc(OC)cc2)=NO1 (stereo not given)	3.9	10.8	i	-6.35*	48.3%*	i
Cc1ccccc1CC1(CO)CCCN(Cc2ccc(C#CC(C)(C)O)cc2)C1 (stereo not given)	36.4	15.5	i	i	/	/
CS(=O)(=O)c1ncc(Cl)c(C(=O)Nc2ccc(N3CCOCC3)cc2)n1	42.3	1.6	i	-6.92*	55.8%*	i
Oc1c(Br)cc(Br)cc1C=Nc1ccc2c(c1)OCO2	-2.6	0.6	i	-6.35*	i	i
CN1CCCN(C(=O)c2cc(-c3ccc(Cl)c(Cl)c3Cl)nc3ccccc23)CC1	19.8	5.3	i	-8.04*	i	i
Cc1ccc(NC(=O)CSCC(=O)Nc2cc(Cl)ccc2N2CCOCC2)cc1	7.3	6.1	i	i	/	/
CN(Cc1nc(-c2ccncc2)no1)S(=O)(=O)c1ccc(Br)cc1	26.2	2.0	i	-7.97*	i	i
Cn1ccnc1SCC(=O)Nc1cccc(S(=O)(=O)N2CCCCC2)c1	3.6	-13.7	i	i	/	/
O=C(Nc1cccc(Cl)c1)c1ccccc1NC(=O)C1CCCCC1C(=O)O (stereo not given)	-5.8	10.3	i	i	/	/
CCN1CCC(Nc2ccnc3cc(Cl)ccc23)CC1	43.9	19.9	i	-6.57*	i	4.18*
CCc1c(C)[nH]c2ccccc2c1=O	/	/	i	-5.22*	62.8%*	i
COc1ccc(N2CCN(S(=O)(=O)CCNC(=O)/C=C/c3ccccc3)CC2)cc1	1.2	10.4	i	i	/	/
CC(C)CN(CCNC(=O)CN1N=C(c2ccc(Cl)cc2)CCC1=O)CC(C)C	-16.1	-12.6	i	i	/	/
SMILES	T cruzi repl	PolyA inhibitor	CHT allo act	CHT block	CHT block conf	HEK293 MPD ctr
Fc1cc2[nH]c(=S)[nH]c2c(Br)c1N1CCSCC1	15.7	-19.7	i	i	/	/
NC(=S)NC(c1ccccc1)c1ccncc1 (stereo not given)	-4.7	1.7	i	i	/	/
Cc1cc(=O)[nH]c2c1cnn2C(C)c1ccccc1 (stereo not given)	-4.9	-11.6	i	i	/	/
COCCn1c(CN2CCN(c3cccc(Cl)c3)CC2)nc2c1c(=O)n(C)c(=O)n2C	-22.7	0.4	i	-7.33*	-5.6%*	i
CCOC(=O)C1=C(c2ccccc2)N=c2s/c(=C\c3ccco3)c(=O)n2C1c1cccs1 (stereo not given)	-4.9	0.4	i	i	/	/
CC1CCCCC1NC(=O)C1CCN(S(=O)(=O)c2ccc(-n3cnnn3)cc2)CC1 (stereo not given)	8.0	-0.9	i	i	/	/
COc1ccc(/C=C/C(=O)NC2CCCCCCC2)cc1S(=O)(=O)N1CCOCC1	-22.2	-12.1	i	-7.56*	19.8%*	i
Cc1ccccc1N(C)S(=O)(=O)c1ccc2[nH]cc(C(=O)NCC3CCCO3)c(=O)c2c1 (stereo not given)	/	/	i	-6.96*	67.8%*	i
COc1ccc2c(c1)CC(C)C/C2=N\NC(=O)c1ccco1 (stereo not given)	-0.1	-1.4	i	-9.52*	57.5%*	i
CCCOc1ccc2ccccc2c1/C=C1\SC(=O)NC1=O	11.6	-2.4	i	-6.39*	i	i
COc1cc(/C=C/C(=O)N2CC(C)OC(C)C2)cc(OC)c1OC (stereo not given)	-8.0	8.2	i	i	/	/
COc1ccc(C(=O)N2CCCC(O)C2)cc1OC1CCN(C(C)C)CC1 (stereo not given)	-4.8	4.6	i	-7.07*	61.5%*	i
CCN1C(=O)c2ccccc2S(=O)(=O)c2ccc(C(=O)NCCCN(CC(C)C)CC(C)C)cc21	11.7	18.1	i	i	/	/
Cc1ccc(CSc2nnc([C@@H]3CCCN3C(=O)OC(C)(C)C)o2)cc1	18.4	8.0	i	i	/	/
CCOC(=O)CSC1=C(C#N)C(c2ccccc2)C(C(C)=O)=C(C)N1 (stereo not given)	7.9	10.3	i	-5.7*	i	i
Cn1ccnc1Sc1ccc(C=O)cc1[N+](=O)[O-]	0.5	-5.3	i	-6.27*	i	i
Cc1ccccc1NS(=O)(=O)c1cc(C(=O)N2CCCC2)ccc1Cl	-0.7	-2.4	i	i	/	/
COc1ccc(C2CC(c3cccs3)=NN2C(=O)CSc2nc(=O)n3ccc(C)cc3n2)cc1 (stereo not given)	36.8	-8.6	i	i	/	/
Cn1nc(C(F)(F)F)c(-c2ccccc2)c1NC(=O)c1cccnc1	/	7.8	i	-5.31*	31.7%*	i
O=S(=O)(NCc1csc(-c2cccs2)n1)c1cccc(C(F)(F)F)c1	9.1	-8.2	i	-5.49*	53.8%*	i
O=C(NCc1ccc(Cl)cc1)C1CCN(S(=O)(=O)c2cccnc2)CC1	3.7	-0.9	i	i	/	/
